Test results reported in PubChem BioAssay AID651583 (The Scripps Research Institute Molecular Screening Center, 2012).
Calls of active or inactive are those of the source.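 The calls were made as follows: active = Toxic to Huh-7.5 liver cells, with CC50, the dose killing half the cells, at most 24 µM; inactive = CC50 above 24 µM.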

Test system: Huh-7.5 viability, XTT absorbance
Assay: viability loss in Huh-7.5 hepatoma cells – cell-based, XTT absorbance, powder samples, cytotoxicity control for HCV core dimerization inhibitor project, late-stage follow-up (AID 651583)
Summary of the method: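 Material – Huh-7.5 cell line, viability by mitochondrial dehydrogenase activity · Replication – triplicate wells per concentration · Measure – CC50 from four-parameter sigmoidal fit of % inhibition versus DMSO · Benchmarks – DMSO control, cell-free compound blanks · Times – 72 h compound exposure at 37 °C · Technique – XTT-PMS absorbance, 450/650 nm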

In the case of `Cc1ccc(Cc2c(C)nc3nc(SCC(=O)NCCN4CCN(Cc5ccc(F)cc5)CC4)nn3c2C)cc1`, the CC50 is reported as 180 µM (inactive).

For `Cc1ccc(Cc2c(C)nc3nc(SCC(=O)NCCN4CCOCC4)nn3c2C)cc1`, the CC50 was > 12 µM (inactive).

With `Cc1ccc(Cc2c(C)nc3nc(SCC(=O)NCCN4CCN(S(=O)(=O)c5ccccc5)CC4)nn3c2C)cc1` the CC50 was 37.6 µM (inactive).

For `Cc1ccc(Cc2c(C)nc3nc(SCC(=O)NCCN4CCN(CCc5ccccc5)CC4)nn3c2C)cc1`, the CC50 was > 36 µM (inactive).

For `Cc1ccc(Cc2c(C)nc3nc(SCC(=O)NCCN4CCCCCC4)nn3c2C)cc1`, the CC50 was 42.6 µM (inactive).

For `Cc1ccc(Cc2c(C)nc3nc(SCC(=O)NCCN4CCN(Cc5ccc(Cl)cc5)CC4)nn3c2C)cc1`, the CC50 was > 4 µM (inactive).

For `Cc1ccc(Cc2c(C)nc3nc(SCC(=O)NCCN4CCNCC4)nn3c2C)cc1`, the CC50 was 33.8 µM (inactive).

For `Cc1ccc(Cc2c(C)nc3nc(SCC(=O)NCCN4CCCN(S(=O)(=O)c5ccccc5)CC4)nn3c2C)cc1`, the CC50 was 9.51 µM.

With `Cc1ccc(Cc2c(CCc3ccccc3)nc3nc(SC(Cc4ccccc4)C(=O)NCCN4CCOCC4)nn3c2C)cc1` (stereo unspecified) the CC50 was 22.1 µM.

Work on `Cc1ccc(Cc2c(C)nc3nc(SCC(=O)NCCN4CCCN(S(=O)(=O)c5ccc(C)cc5)CC4)nn3c2C)cc1` yielded a CC50 of 13.8 µM.

In the case of `Cc1ccc(Cc2c(C)nc3nc(SCC(=O)NCCN4CCCN(S(C)(=O)=O)CC4)nn3c2C)cc1`, the CC50 is reported as 193 µM (inactive).
